Only some compounds are listed: those with a hit (about 1.8% of all), similar ones and a draw of the others.
M5 antag = antagonists of human muscarinic M5 receptor (CHRM5). P08912. CHO-hM5 cells, Fluo-8 calcium fluorescence, ACh EC80. inhibition, % at 3 µM. 0.59% of 360,000 active;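 active = inhibition above a per-plate cutoff, the mean of that plate's test compounds plus 3 SD, cut at about 27% in these data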
M5 PAM = potentiates acetylcholine response at human M5 receptor; P08912; CHO-K1 hM5, Fluo-8 calcium, ACh EC20 PAM; 0% = ACh EC20, 100% = ACh EC100; activation, % at 3 µM; 0.3% of 360,000 active; AID 624038;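 active = activation above the run cutoff, the mean activation of all test compounds plus 3 SD, cut at about 18% in these data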
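System: CHO-K1 hM5 cells. Reagent: acetylcholine, EC20 level. Compound dosing: single dose, 3 µM nominal final test concentration. Timing: Post-acetylcholine fluorescence recording 140 s. Detection: Fluo-8 calcium fluorescence. Read-out: % activation, ACh-normalized. Benchmarks: ACh EC20 and EC100 wells. Repeats: singlicate, one well per test compound.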
M4 antag = blocks acetylcholine activation of human M4 receptor; P08173; CHO-hM4 cells, ACh EC80, Fluo-8 calcium fluorescence; inhibition, % at 3 µM; 0.73% of 360,000 active; AID 624125;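 active = inhibition above its plate's cutoff, the mean inhibition of sample wells plus 3 SD, cut at about 27% in these data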
Target sequence (P08173 whole entry, looked up): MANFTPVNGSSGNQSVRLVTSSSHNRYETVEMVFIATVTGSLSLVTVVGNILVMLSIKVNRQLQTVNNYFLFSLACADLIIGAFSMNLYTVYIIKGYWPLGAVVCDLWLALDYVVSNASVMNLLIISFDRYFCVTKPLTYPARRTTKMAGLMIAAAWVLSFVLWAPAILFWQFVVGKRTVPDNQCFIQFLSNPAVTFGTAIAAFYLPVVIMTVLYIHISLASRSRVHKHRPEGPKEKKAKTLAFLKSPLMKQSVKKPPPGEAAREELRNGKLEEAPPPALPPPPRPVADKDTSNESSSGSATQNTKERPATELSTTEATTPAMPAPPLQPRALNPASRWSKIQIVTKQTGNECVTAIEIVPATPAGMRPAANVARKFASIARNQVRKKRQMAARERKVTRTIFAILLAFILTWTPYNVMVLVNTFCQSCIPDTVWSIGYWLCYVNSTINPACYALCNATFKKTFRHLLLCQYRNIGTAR
CHRM4 PAM = positive allosteric modulators of human muscarinic M4 receptor; activation, % at 3 µM; CHO-K1 hM4/Gqi5, Fluo-8 calcium fluorescence, ACh EC20; 0% = ACh EC20, 100% = maximal ACh; 0.4% of 360,000 active; AID 624126;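 active = activation above its plate's cutoff, the mean activation of sample wells plus 3 SD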
CHRM4 agonist = CHRM4 agonism in calcium assay; 0.14% of 360,000 active; activation, % at 3 µM; CHO-K1 hM4/Gqi5, Fluo-8 calcium fluorescence; vehicle 0%, full acetylcholine response 100%;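 active = activation above the run mean over all test wells plus 3 SD, cut at about 32% in these data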;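 note: peak over basal fluorescence ratio per well then scaled between controls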
M5 ag = agonists of human muscarinic M5 receptor (CHRM5); P08912; activation, % at 3 µM; 0.19% of 360,000 active; CHO-K1 hM5 cells, Fluo-8 calcium fluorescence; 0% DMSO wells, 100% maximal acetylcholine response;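 active = activation above the run's mean over test compounds plus 3 SD, cut at about 23% in these data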;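 note: signal is peak over basal fluorescence ratio across the kinetic read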
A number is an active result.

`Cc1cccc(C)c1NC(=O)CN(C)C(=O)[C@H](C)NC(=O)c1ccco1` gave M5 antag inactive, M5 PAM inactive, M4 antag inactive, CHRM4 PAM 24, CHRM4 agonist inactive and M5 ag inactive.
`O=c1cc(-c2ccccc2)oc2cc(O)ccc12` gave M5 antag inactive, M5 PAM inactive, M4 antag inactive, CHRM4 PAM inactive, CHRM4 agonist inactive and M5 ag inactive.
COc1cc(/C=C2/SC(=Nc3ccc(O)cc3)NC2=O)cc(OC)c1O was read as M5 antag inactive, M5 PAM inactive, M4 antag inactive, CHRM4 PAM inactive, CHRM4 agonist inactive and M5 ag inactive.
Screening CC(=O)OCc1c(C(F)(F)F)nn(C)c1Oc1cccc(C(F)(F)F)c1 returned M5 antag inactive, M5 PAM inactive, M4 antag inactive, CHRM4 PAM inactive, CHRM4 agonist inactive and M5 ag inactive.
CCN(CCc1ccccc1)c1ccc2c(c1)C1CC2CCN1Cc1ccccc1 (stereo not drawn) was read as M5 antag inactive, M5 PAM inactive, M4 antag inactive, CHRM4 PAM inactive, CHRM4 agonist inactive and M5 ag inactive.
`CCOc1ccccc1NC(=O)C(OC(=O)c1ccc(CC)cc1)c1ccccc1` (stereo not drawn) gave M5 antag inactive, M5 PAM inactive, M4 antag inactive, CHRM4 PAM inactive, CHRM4 agonist inactive and M5 ag inactive.
CSc1ccc(Cn2nnc(C(=O)NCc3ccccc3)c2N)cc1 was read as M5 antag inactive, M5 PAM inactive, M4 antag inactive, CHRM4 PAM inactive, CHRM4 agonist 61 and M5 ag 42.
`CN(c1ccccc1)c1ccc(/C=C/[N+](=O)[O-])cc1` gave M5 antag 71, M5 PAM inactive, M4 antag 36, CHRM4 PAM inactive, CHRM4 agonist inactive and M5 ag 44.
For O=C1CC(c2nc3ccccc3[nH]2)CN1c1ccccc1F (stereo not drawn) the results were M5 antag inactive, M5 PAM inactive, M4 antag 78, CHRM4 PAM inactive, CHRM4 agonist inactive and M5 ag inactive.
For N#CCCSc1ccccc1NC(=O)c1cc(=O)c2ccccc2o1 the results were M5 antag inactive, M5 PAM inactive, M4 antag inactive, CHRM4 PAM inactive, CHRM4 agonist inactive and M5 ag inactive.
`CC(=O)NCCCc1nc2ccccc2n1Cc1ccccc1C` gave M5 antag inactive, M5 PAM inactive, M4 antag 27, CHRM4 PAM inactive, CHRM4 agonist inactive and M5 ag inactive.
Screening CC1CCCCN1S(=O)(=O)c1ccc2c(c1)CCN2C(=O)C1CC1 (stereo not drawn) returned M5 antag inactive, M5 PAM inactive, M4 antag inactive, CHRM4 PAM inactive, CHRM4 agonist inactive and M5 ag inactive.
For COc1ccc(S(=O)(=O)N2CCCC(C(=O)NC3CC3)C2)cc1Cl (stereo not drawn) the results were M5 antag inactive, M5 PAM inactive, M4 antag inactive, CHRM4 PAM inactive, CHRM4 agonist inactive and M5 ag inactive.
`CC1(C(=O)Nc2ccc3c(c2)OCO3)CCN1Cc1csc2ccccc12` (stereo not drawn) gave M5 antag inactive, M5 PAM inactive, M4 antag inactive, CHRM4 PAM inactive, CHRM4 agonist inactive and M5 ag inactive.
Cc1ccc(NC(=O)Nc2ccccc2)cc1[N+](=O)[O-] was read as M5 antag inactive, M5 PAM inactive, M4 antag inactive, CHRM4 PAM inactive, CHRM4 agonist inactive and M5 ag inactive.
Screening Cc1cc(C)c(C#N)c(SCc2ccccc2[N+](=O)[O-])n1 returned M5 antag inactive, M5 PAM inactive, M4 antag inactive, CHRM4 PAM inactive, CHRM4 agonist inactive and M5 ag inactive.
Screening O=C(NCCC(=O)N1CCc2ccccc21)c1ccco1 returned M5 antag inactive, M5 PAM inactive, M4 antag inactive, CHRM4 PAM inactive, CHRM4 agonist inactive and M5 ag inactive.
Screening O=C(Nc1ccccn1)c1ccc2ccccc2c1O returned M5 antag inactive, M5 PAM 19, M4 antag inactive, CHRM4 PAM inactive, CHRM4 agonist inactive and M5 ag inactive.
For COc1cc(/C=C(\C#N)c2nc3ccccc3s2)cc([N+](=O)[O-])c1O the results were M5 antag inactive, M5 PAM inactive, M4 antag inactive, CHRM4 PAM inactive, CHRM4 agonist inactive and M5 ag inactive.
Screening O=[N+]([O-])c1ccc(NC(=S)NCCc2ccc(Cl)cc2)cc1 returned M5 antag 27, M5 PAM inactive, M4 antag inactive, CHRM4 PAM inactive, CHRM4 agonist inactive and M5 ag inactive.
Cc1ccc(C)c(CNS(=O)(=O)c2c(C)[nH]c(C)c2C(=O)N2CCCCC2)c1 was read as M5 antag inactive, M5 PAM 19.3, M4 antag inactive, CHRM4 PAM inactive, CHRM4 agonist inactive and M5 ag inactive.
Screening CC(OC(=O)Cn1cnc2c1c(=O)n(C)c(=O)n2C)C(=O)c1ccccc1 (stereo not drawn) returned M5 antag inactive, M5 PAM inactive, M4 antag inactive, CHRM4 PAM inactive, CHRM4 agonist inactive and M5 ag inactive.
`CCOC(=O)C1CCN(C(=O)COC(=O)/C=C/c2cccc(OC)c2OC)CC1` gave M5 antag inactive, M5 PAM inactive, M4 antag inactive, CHRM4 PAM inactive, CHRM4 agonist inactive and M5 ag 24.1.
Screening Cn1cnc([N+](=O)[O-])c1Sc1nc(N)nc2c1ncn2Cc1ccccc1 returned M5 antag inactive, M5 PAM inactive, M4 antag inactive, CHRM4 PAM inactive, CHRM4 agonist inactive and M5 ag inactive.
`N#CC1=C(SCC(=O)NC2CC2)NC(=O)C(C#N)C12CCCCC2` (stereo not drawn) gave M5 antag inactive, M5 PAM inactive, M4 antag inactive, CHRM4 PAM inactive, CHRM4 agonist inactive and M5 ag inactive.
For O=C(NCCc1cn2ccccc2n1)c1cc(COc2ccc3ncccc3c2)on1 the results were M5 antag 33, M5 PAM inactive, M4 antag 36, CHRM4 PAM inactive, CHRM4 agonist inactive and M5 ag inactive.
Cc1ccccc1C(=O)NNc1ncnc2c1cnn2C was read as M5 antag inactive, M5 PAM inactive, M4 antag inactive, CHRM4 PAM inactive, CHRM4 agonist inactive and M5 ag inactive.
CN(N)c1nc(C(F)(F)F)nc2ccccc12 was read as M5 antag inactive, M5 PAM inactive, M4 antag inactive, CHRM4 PAM inactive, CHRM4 agonist inactive and M5 ag inactive.

Screening results from PubChem BioAssay.
